# Measured values collected from several papers.
# Compare with care: the assays were run in different laboratories.
# SLC6A4: Sodium-dependent serotonin transporter (SLC6A4, Homo sapiens, UniProt P31645)
# rep papain-like protease: Replicase polyprotein 1ab, papain-like protease (rep, Porcine epidemic diarrhea virus, UniProt P0C6Y4)
# rep main protease: Replicase polyprotein 1ab, main protease (rep, Porcine epidemic diarrhea virus, UniProt P0C6Y4)
SMILES,target,test,test system,conditions,measurement,value
CCOC(=O)[C@@]12C[C@@H]1[C@@H](n1cnc3c(NCCCCCc4ccccc4)nc(C#Cc4ccccc4)nc31)[C@H](O)[C@@H]2O,SLC6A4,"ligand displacement, radioligand",,"10 µM, cell membranes",inhibition,27%
COc1cc(CNC(=O)c2cccc(OC(C)=O)c2C)cc(Br)c1OC,rep papain-like protease,"enzyme activity, inhibitor, FRET",,10 µM,inhibition,14.1%
Cc1cc(O)c(-c2ccc([C@@H](C)CN(C)C)cc2)c2c1[nH]c(=O)c1sccc12,"Mitogen-activated protein kinase kinase kinase 20 (MAP3K20, Homo sapiens, UniProt Q9NYL2)","enzyme activity, inhibitor",,0.1 µM,inhibition,-2.95%
CCCCC(=O)Nc1ccc(-c2ccc3ncn(CCC)c(=O)c3c2)cn1,"BDNF/NT-3 growth factors receptor (NTRK2, Homo sapiens, UniProt Q16620)","binding, competition with immobilised ligand",,0.5 µM,remaining binding,100%
CCCCC[C@H](O)/C=C/[C@H]1[C@H](O)CC(=O)[C@@H]1C/C=C\CCCC(=O)O,"Prostaglandin E2 receptor EP1 subtype (PTGER1, Homo sapiens, UniProt P34995)","inositol phosphate, agonist, TR-FRET",AD293,1 h,Emax,99.9%
COc1cc(CNC(=O)c2ccco2)cc(Br)c1OC,rep main protease,"enzyme activity, inhibitor, FRET",,10 µM,inhibition,64.9%
CCOC(=O)[C@@]12C[C@@H]1[C@@H](n1ccc3c(NCCCCCc4ccccc4)nc(C#Cc4ccccc4)nc31)[C@H](O)[C@@H]2O,SLC6A4,"ligand displacement, radioligand",,10 µM,inhibition,29%
C1=C/COCc2cc(ccc2OCCN2CCCC2)Nc2nccc(n2)-c2cccc(c2)COC/1,"Rhodopsin kinase GRK7 (GRK7, Homo sapiens, UniProt Q8WTQ7)",binding,,0.1 µM,remaining binding,86%
COc1cc(CNC(=O)c2ccc(OC(F)(F)F)cc2)cc(Br)c1OC,rep papain-like protease,"enzyme activity, inhibitor, FRET",,10 µM,inhibition,10.8%
CCOC(=O)[C@@]12C[C@@H]1[C@@H](n1cnc3c(Nc4ccccc4)nc(C#Cc4ccc(Cl)s4)nc31)[C@H](O)[C@@H]2O,SLC6A4,"ligand displacement, radioligand",,10 µM,inhibition,20%
COc1ccc(CNC(=O)c2ccc(Br)cc2)cc1OC,rep main protease,"enzyme activity, inhibitor, FRET",,10 µM,inhibition,60.4%
CCOC(=O)[C@@]12C[C@@H]1[C@@H](n1cnc3c(NCCCCCCc4ccccc4)nc(I)nc31)[C@H](O)[C@@H]2O,SLC6A4,"ligand displacement, radioligand",,10 µM,inhibition,68%
COc1cc(CNC(=O)c2ccc3ccccc3n2)cc(Br)c1OC,rep main protease,"enzyme activity, inhibitor, FRET",,10 µM,inhibition,85.2%
COc1cc(-c2cc(C(C)=O)n3ccccc23)cc(OC)c1Cn1ccnc1,"Bromodomain adjacent to zinc finger domain protein 2B, bromodomain (BAZ2B, Homo sapiens, UniProt Q9UIF8)","thermal stability, DSF",,,ΔTm,1.6 °C
CCOC(=O)[C@@]12C[C@@H]1[C@@H](n1cnc3c(Nc4ccccc4)nc(I)nc31)[C@H](O)[C@@H]2O,SLC6A4,"ligand displacement, radioligand",,10 µM,inhibition,-12%
